The text below walks through data of ChEMBL document CHEMBL4020820, “Insights into the Impact of a Membrane-Anchoring Moiety on the Biological Activities of Bivalent Compounds As Potential Neuroprotectants for Alzheimer's Disease” (J Med Chem, 2018).

Series [1] relates to Brain. The series is described as follows: Effect on oxidative phosphorylation efficiency in C57BL/6 mouse brain mitochondria assessed as respiratory control ratio using glutamate at 3.3 uM (reference value: 3.8 +/- 0.5). It is filed as ADME.
Series [2] has as its system Lipid bilayer. The series is described as follows: Binding affinity to DPPC membrane assessed as change in enthalpy by differential scanning calorimetry (reference value: 8.7 kcal/mol). Summed up:
(§1)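 Multilamellar DPPC vesicles (2 mg lipid) with compound at various lipid:compound molar ratios (40:1 up to 5:1) in 100 mM NaCl, 25 mM Hepes pH 7.4, made by vortexing at 55 °C. Samples degassed 10 min, buffer as reference. DSC scans 10–60 °C at 60 °C/h. Traces normalized to DPPC content. Onset (Tc), completion temperature and enthalpy taken from thermograms.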

Series [3] relates to Lipid bilayer. The series is described as follows: Binding affinity to DPPC membrane assessed as appearance of disordered membrane structure at […] at 25 degC by SAXD analysis. Summed up: (§2)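 DPPC (2 mg) with compound at 10:1 lipid:compound molar ratio, hydrated in 100 mM NaCl, 25 mM Hepes pH 7.4, vortexed at 55 °C to form multilamellar vesicles. Small- and wide-angle X-ray diffraction at 25 and 50 °C; 10 min equilibration, 10 min exposure; d-spacings and chain packing read from reflections.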

The test system of series [4] is Lipid bilayer. As to the kind of experiment: Binding affinity to DPPC membrane assessed as phase transition completion temperature at 5:1 […] molar ratio by differential scanning calorimetry (reference value: 43.1 degC). Summed up:
as §1
On the technique in general: Differential scanning calorimetry records heat flow against a reference as temperature is scanned.

For series [5], the system named is Brain. As to the kind of experiment: Effect on oxidative phosphorylation efficiency in C57BL/6 mouse brain mitochondria assessed as ADP/O ratio at 3.3 uM using succinate as substrate (reference value: 1.3 +/- 0.2). It counts as ADME.
Series [6] deals with Lipid bilayer. The series is described as follows: Binding affinity to DPPC membrane assessed as increase in membrane thickness at […] at 50 degC by SAXD analysis. Summed up: as §2
The subject of series [7] is Lipid bilayer. The series is described as follows: Binding affinity to DPPC membrane assessed as appearance of disordered membrane structure at […] at 25 degC by WAXD analysis. To be noted: in the assay text read “SAXD analysis” for “WAXD analysis”. Summed up:
as §2

Series [8] concerns Brain. As to the kind of experiment: Effect on oxidative phosphorylation efficiency in C57BL/6 mouse brain mitochondria assessed as respiratory control ratio at 3.3 uM using succinate as substrate (reference value: 2.3 +/- 0.2). It counts as ADME.
Series [9] is described as follows: Neuroprotective activity against tetracycline removal-induced cytotoxicity in human MC65 cells assessed as increase in cell viability after 72 hrs by MTT assay. It counts as functional, cell-based. To be noted: MC65, 72 h. Summed up: (§3)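 MC65 cells kept in DMEM/10% FBS with 1 µg/mL tetracycline and G418. Cells washed twice with PBS, seeded in Opti-MEM at 4×10^4/well without tetracycline, given compound (0.3 µM, alone or in combination), 72 h at 37 °C. MTT added for 4 h, formazan dissolved in DMSO, A570 read. Viability as % of +TC controls; six replicates, ≥3 independent runs.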
A general note: Tetrazolium dyes change colour on reduction, which living cells bring about.

Series [10] deals with Lipid bilayer. The series is described as follows: Binding affinity to DPPC membrane assessed as shift in onset of transition temperature at 40:1 […] molar ratio by differential scanning calorimetry. Summed up: as §1
Series [11] has as its system Brain. As to the kind of experiment: Effect on oxidative phosphorylation efficiency in C57BL/6 mouse brain mitochondria assessed as ADP/O ratio at 3.3 uM using glutamate (reference value: 2.3 +/- 0.3). It counts as ADME.
The test system of series [12] is Lipid bilayer. The series is described as follows: Binding affinity to DPPC membrane assessed as phase separation in membrane structure at […] at 50 degC by SAXD analysis. Summed up: as §2
In a further series the test system is N2a. As to the kind of experiment: Neuroprotective activity in mouse N2A cells assessed as increase in neurite outgrowth at 0.3 uM after 48 hrs by fluorescent microscopic method. It is filed as functional, cell-based. Summed up: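 N2a cells seeded at 1×10^4/well in MEM with 0.5% FBS plus compound (0.3 µM) for 48 h. Neurite outgrowth stain, then fluorescence imaging at 10× (20 images per well). Average neurite length quantified; mean ± SEM, n=3.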

The nature of series [13]: Effect on electron transport chain mitochondrial complex-4 activity in C57BL/6 mouse brain mitochondria assessed as change in first-order rate of consumption of reduced cytochrome C at 3.3 uM measured over 7.5 mins by spectrophotometry. It counts as ADME. As to conditions: 0.125 h. Summed up: (§4)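 Frozen-thawed C57BL/6 mouse brain mitochondria solubilized in 5% cholate (pH 7.2), diluted in KME buffer (100 mM KCl, 50 mM MOPS, 1 mM EGTA), treated with compound at 3.3 µM. Complex I: NADH consumption at 340 nm with 100 µM antimycin A, 1 mM decylubiquinone, 150 µM NADH, 40 µg/mL protein, ± 7.5 µM rotenone. Complex IV taken after background subtraction. Mean ± SEM, n=4.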

The nature of series [14]: Effect on electron transport chain mitochondrial complex-3 activity in C57BL/6 mouse brain mitochondria assessed as change in initial rate of reduction of cytochrome C at 3.3 uM in presence of decylubiquinone by spectrophotometry. It counts as ADME. Summed up:
as §4

Series [15] deals with Brain. As to the kind of experiment: Effect on oxidative phosphorylation efficiency in C57BL/6 mouse brain mitochondria assessed as decrease in ADP-stimulated respiratory rate of glutamate at 3.3 uM. It counts as ADME.
A short description of series [16]: Effect on electron transport chain mitochondrial complex-1 activity in C57BL/6 mouse brain mitochondria assessed as change in rate of NADH consumption at 3.3 uM in presence of antimycin A/decylubiquinone by spectrophotometry. It is filed as ADME. Summed up: as §4
Series [17] deals with Brain. As to the kind of experiment: Effect on oxidative phosphorylation efficiency in C57BL/6 mouse brain mitochondria assessed as change in state 4 respiratory rate of succinate at 3.3 uM. It is filed as ADME.
Another series concerns Cortical neurone. The series is described as follows: Neuroprotective activity in E17 rat primary cortical neurons assessed as increase in neurite outgrowth after 4 days by DAPI-staining based assay. It is filed as functional, cell-based. Summed up: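 Rat E17 cortical neurons on poly-D-lysine coverslips (2×10^4/well) in neurobasal/B27/Glutamax, treated with DMSO or compound from DIV1. Fixed at DIV5 in 4% PFA; neurites immunostained for beta III tubulin, nuclei with DAPI.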

Series [18] concerns Brain. The series is described as follows: Effect on oxidative phosphorylation efficiency in C57BL/6 mouse brain mitochondria assessed as change in state 3 respiratory rate of succinate at 3.3 uM. It is filed as ADME.
Series [19] in a line: Effect on electron transport chain mitochondrial complex-2 activity in C57BL/6 mouse brain mitochondria assessed as change in rate of oxidation of DCPIP at 3.3 uM using succinate as substrate in presence of decylubiquinone by spectrophotometry. It is filed as ADME. Summed up: as §4
Series [20] has as its system Brain. As to the kind of experiment: Effect on oxidative phosphorylation efficiency in C57BL/6 mouse brain mitochondria assessed as change in state 3 respiratory rate of glutamate at 3.3 uM relative to control. It is filed as ADME.
For another series, the system named is MC65. As to the kind of experiment: Neuroprotective activity against tetracycline removal-induced cytotoxicity in human MC65 cells assessed as increase in cell viability at 0.3 uM after 72 hrs by MTT assay. It counts as functional, cell-based. Summed up:
as §3

Calls of active or inactive are those of the source. No cut-off for these calls is given here.

In the case of `COc1cc(/C=C/C(=O)/C(Cc2cn(CCNC(=O)COCC(=O)NCCCCN[C@H]3CC[C@@]4(C)C(=CC[C@H]5[C@@H]6CC[C@H]([C@H](C)CCCC(C)C)[C@@]6(C)CC[C@@H]54)C3)nn2)=C(O)/C=C/c2ccc(O)c(OC)c2)ccc1O`, the Ratio with Brain [1] is 3.9; in the series on Brain [5] it was 1.1; in the series on Brain [8] it was 2.6; with Brain [11], 2.4. For the same compound, in the series on Lipid bilayer [2], the deltaH was 3 to 5 kcal/mol. Further, the outcome in the series on Lipid bilayer [3], in the series with Lipid bilayer [6], in the series on Lipid bilayer [7] and in the series on Lipid bilayer [10] was Active. Also, in the series on Lipid bilayer [4], the T is 42.4 °C. Further, in series [9], the EC50 (in general, the midpoint of the concentration-response curve) came out at 56.5 nM.

As to `COc1cc(/C=C/C(=O)/C(Cc2cn(CCNC(=O)COCC(=O)NCCCCO[C@H]3CC[C@@]4(C)C(=CC[C@H]5[C@@H]6C[C@@H]7O[C@]8(CC[C@@H](C)CO8)[C@@H](C)[C@@H]7[C@@]6(C)CC[C@@H]54)C3)nn2)=C(O)/C=C/c2ccc(O)c(OC)c2)ccc1O`, the outcome with Lipid bilayer [12], in the series with N2a, in the series on Lipid bilayer [3], in the series with Lipid bilayer [7], in the series on Cortical neurone and with Lipid bilayer [10] was Active. For the same compound, the Ratio is recorded as 3.9 with Brain [1], 1.1 in the series on Brain [5], 2.1 in the series on Brain [8] and 2.3 in the series on Brain [11]. Besides, the deltaH in the series on Lipid bilayer [2] lay in the range of 3 to 5 kcal/mol. Further, the Activity result in series [13] is “Not Active”; in series [14], “Not Active”; in the series on Brain [15] it was “Toxic”; in [16] it was “Not Active”; with Brain [17], “Non-Toxic”; with Brain [18] it was “Non-Toxic”. Besides, the Activity entry in [19] was “Not Active”; in the series on Brain [20], 11.5%. Also, the T in the series on Lipid bilayer [4] turned out to be 42.4 °C. In addition, the EC50 in series [9] is 8.3 nM.

Take `COc1cc(/C=C/C(=O)/C(Cc2cn(CCNC(=O)COCC(=O)NCCCCO[C@H]3CC[C@@]4(C)C(=CC[C@H]5[C@@H]6CC[C@H]([C@H](C)CCCC(C)C)[C@@]6(C)CC[C@@H]54)C3)nn2)=C(O)/C=C/c2ccc(O)c(OC)c2)ccc1O`: the result in the series with Lipid bilayer [12], with Lipid bilayer [3], in the series with Lipid bilayer [7] and in the series on Lipid bilayer [10] was Active. Moreover, the Ratio is on record as 4.4 in the series on Brain [1], 1.2 in the series with Brain [5], 2.4 in the series on Brain [8] and 2.4 in the series on Brain [11]. Besides, the deltaH with Lipid bilayer [2] lay in the range of 3 to 5 kcal/mol. Besides, the EC50 in series [9] came out at 296 nM.

For `COc1cc(/C=C/C(=O)/C(Cc2cn(CCCCCCNC(=O)COCC(=O)NCCCCN[C@H]3CC[C@@]4(C)C(=CC[C@H]5[C@@H]6CC[C@H]([C@H](C)CCCC(C)C)[C@@]6(C)CC[C@@H]54)C3)nn2)=C(O)/C=C/c2ccc(O)c(OC)c2)ccc1O`, the concentration giving a half-maximal response (EC50) in series [9] worked out at 212 nM.

Consider `CCCCNC(=O)COCC(=O)NCCn1cc(C/C(C(=O)/C=C/c2ccc(O)c(OC)c2)=C(O)\C=C\c2ccc(O)c(OC)c2)nn1`, for which the result in the series on N2a and in the series with MC65 was inactive. Further, the Ratio in the series with Brain [8] is given as 1.2.

Turning to `COc1cc(/C=C/C(=O)/C(Cc2cn(CCCCCCNC(=O)COCC(=O)NCCCCO[C@H]3CC[C@@]4(C)C(=CC[C@H]5[C@@H]6CC[C@H]([C@H](C)CCCC(C)C)[C@@]6(C)CC[C@@H]54)C3)nn2)=C(O)/C=C/c2ccc(O)c(OC)c2)ccc1O`, the concentration for a half-maximal effect (EC50) in [9] came out at 1850 nM.

With `COc1cc(/C=C/C(=O)/C(Cc2cn(CCCCCCNC(=O)COCC(=O)NCCCCO[C@H]3CC[C@@]4(C)C(=CC[C@H]5[C@@H]6C[C@@H]7O[C@]8(CC[C@@H](C)CO8)[C@@H](C)[C@@H]7[C@@]6(C)CC[C@@H]54)C3)nn2)=C(O)/C=C/c2ccc(O)c(OC)c2)ccc1O`, the result with N2a and with Cortical neurone was Active. The half-maximal effective concentration (EC50) in series [9] is 30.3 nM.
